According to ChEMBL document CHEMBL1142858, “Conformationally constrained analogues of diacylglycerol (DAG). 27. Modulation of membrane translocation of protein kinase C (PKC) isozymes alpha and delta by diacylglycerol lactones (DAG-lactones) containing rigid-rod acyl groups” (J Med Chem, 2007):
Active and inactive are the calls of the source. The calls are words filed in the database; no cut-off is given here.

Key:
CHO [1] = assay: Translocation of PKC from cytosol to membrane in CHO cells; assay type: functional, cell-based; details: Cricetulus griseus
Method in brief: (§1)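 CHO cells in F12-K with 10% FBS are transfected with GFP-tagged PKC alpha or PKC delta. Live cells are imaged by confocal microscopy with 488 nm excitation, time-lapse every 30 s. Redistribution from cytosol to plasma and internal membranes is followed before and after ligand addition at 10 or 20 µM, over up to about 120 min. Three independent experiments.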

[2] = target: Protein kinase C alpha type (Homo sapiens, UniProt P17252); assay: Displacement of [3H]PDBu from PKCalpha
Method in brief: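 Competition with [3H]PDBu for binding to recombinant single isozyme PKC alpha in the presence of phosphatidylserine. ID50 is taken from a least-squares fit of a sigmoidal competition curve. Ki = ID50/(1 + L/Kd), where L is free [3H]PDBu at the ID50 and Kd is the [3H]PDBu dissociation constant. Mean ± standard error, three determinations.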

U-937 [3] = assay: Induction of attachment of U937 cells after 48 hrs; assay type: functional, cell-based; details: Homo sapiens; for EC50: U-937, 48 h
Method in brief: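 U937 monocytes in RPMI-1640 with 10% FBS are plated at 1 × 10⁵ cells/mL and exposed (final DMSO 0.1%) for 48 h. Non-attached cells and attached cells (after trypsinization) are counted on a Coulter counter. Attached cells are expressed as % of total cells. Mean ± SEM of three independent experiments.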

[4] = Inhibition of cell proliferation in WEHI231 cell line after 48 hrs; assay type: functional, cell-based; details: Mus musculus, WEHI231, 48 h
Method in brief: (§2)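 WEHI-231 cells in DMEM with 10% FBS and 50 µM β-mercaptoethanol are plated at 1 × 10⁵ viable cells/mL and dosed 24 h later (final DMSO 0.1%) for 48 h. Cells are triturated to single-cell suspension and counted on a Coulter counter. Counts are given as % of the DMSO control. Mean ± SEM of three independent experiments.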

LNCaP = assay: Stimulation of ERK phosphorylation in LNCaP cells at 10 uM after 30 min relative to PMA; assay type: cell-based; details: Homo sapiens
Method in brief: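 LNCaP prostate cells in RPMI-1640 with 10% FBS are plated at about 60% confluency and treated 24 h later for 15 or 30 min. Cells are PBS-washed and lysed, and lysates go through 10% SDS-PAGE and immunoblotting with anti-phosphoERK. Phospho-ERK band intensity is expressed relative to 100 nM PMA (= 100%).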

[5] = Inhibition of cell proliferation in WEHI231 cell line at 10 uM after 48 hrs; assay type: functional; details: Mus musculus, WEHI231, 48 h; method in brief: as §2
[6] = Induction of IL6 secretion in WEHI231 cells at 30 uM after 24 hrs relative to 10 uM PMA; assay type: functional, Mus musculus; details: in the assay text read “10 nM PMA” for “10 uM PMA”
Method in brief: (§3)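 WEHI-231 cells are grown in DMEM with 10% FBS and 50 µM β-mercaptoethanol. They are plated at 1 × 10⁵ viable cells/mL and dosed 24 h later (final DMSO 0.1%) for 6 or 24 h. IL-6 in the supernatant is measured by ELISA, one measurement per experiment. It is expressed as % of IL-6 induced by 10 nM PMA at 6 h.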

[7] = Induction of IL6 secretion in WEHI231 cells at 30 uM after 6 hrs relative to 10 uM PMA; assay type: functional, Mus musculus; details: in the assay text read “10 nM PMA” for “10 uM PMA”; method in brief: as §3
CHO [8] = assay: Translocation of PKCdelta from cytosol to membrane in CHO cells; assay type: functional, cell-based; details: Cricetulus griseus; method in brief: as §1
[9] = Stimulation of ERK phosphorylation in LNCaP cells after 30 min; assay type: functional, cell-based; details: Homo sapiens, 0.5 h
Method in brief: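 LNCaP prostate cells in RPMI-1640 with 10% FBS, plated at about 60% confluency and treated 24 h later with a range of concentrations for 15 or 30 min. Cells were washed with PBS and total lysates run on 10% SDS-PAGE, blotted and probed with anti-phosphoERK. Band intensity was expressed relative to 100 nM PMA (= 100%). Approximate EC50 was read from the graph; mean ± SEM of three experiments.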

CHO [10] = assay: Translocation of PKCalpha from cytosol to membrane in CHO cells; assay type: functional, cell-based; details: Cricetulus griseus; method in brief: as §1
U-937 [11] = assay: Reduction of PMA-induced attachment of U937 cells at 30 uM after 48 hrs; assay type: functional, cell-based; details: Homo sapiens
CHO [12] = assay: Translocation of PKCalpha from cytosol to membrane in CHO cells at 20 uM after 120 mins; assay type: functional, cell-based; details: Cricetulus griseus; method in brief: as §1

Row | Structure (SMILES) | Ki [2] | EC50 (U-937 [3]) | EC50 [4] | also measured
1 | COC(=O)CCCCCCCCCCCCCCCOc1ccc(C#Cc2ccc(C#Cc3ccc(C(=O)OCC4(CO)CC(=C(C)C)C(=O)O4)cc3)cc2)cc1 (centres undefined) | 52.7 nM | 1000 nM | 3000 nM | Activity (LNCaP): Active
2 | CCCCCCCCCC(=O)OCC1(CO)CC(=C(C)C)C(=O)O1 (centres undefined) | 15.9 nM | – | – | Activity [6]: 25%; Activity (U-937 [3]): inactive; Activity [7]: 80%; Activity (CHO [8]): Active; EC50 [9]: 3000 nM; Activity (CHO [10]): Active
3 | C#Cc1ccc(C#Cc2ccc(C(=O)OCC3(CO)CC(=C(C)C)C(=O)O3)cc2)cc1 (centres undefined) | 5.23 nM | – | 3000 nM | Activity (CHO [8]): Active; EC50 [9]: 400 nM; Activity (CHO [10]): Active
4 | C#Cc1ccc(C#Cc2ccc(C#Cc3ccc(C(=O)OCC4(CO)CC(=C(C)C)C(=O)O4)cc3)cc2)cc1 (centres undefined) | 11.6 nM | 250 nM | 400 nM | Activity (U-937 [11]): Active; Activity (CHO [12]): Active
5 | COC(=O)COc1ccc(C#Cc2ccc(C#Cc3ccc(C#Cc4ccc(C(=O)OCC5(CO)CC(=C(C)C)C(=O)O5)cc4)cc3)cc2)cc1 (centres undefined) | 127 nM | – | – | –
6 | CCCCCCCCCCCCCC(=O)O[C@@H]1[C@@H](C)[C@@]2(O)[C@@H](C=C(CO)C[C@]3(O)C(=O)C(C)=C[C@@H]23)[C@@H]2C(C)(C)[C@]12OC(C)=O [PHORBOL MYRISTATE ACETATE] | – | 0.45 nM | 0.85 nM | –

Second part, led by results:

Row | Ki [2] | EC50 (U-937 [3]) | Structure (SMILES) | EC50 [4] | also measured
7 | 1390 nM | – | CC(C)=C1CC(CO)(COC(=O)c2ccc(C#Cc3ccc(C#Cc4ccc(OCCOCCOCCOC(=O)N(CC(=O)O)CC(=O)O)cc4)cc3)cc2)OC1=O (centres undefined) | – | Activity (CHO [1]): Active
8 | 18.3 nM | – | CC(C)=C1CC(CO)(COC(=O)c2ccc(C#Cc3ccc(C#Cc4ccc(OCCOCCOCCOC(=O)N(CC(=O)OC(C)(C)C)CC(=O)OC(C)(C)C)cc4)cc3)cc2)OC1=O (centres undefined) | – | Activity (U-937 [3]): Active; inhibition at 10 µM [5]: 35%
9 | 111 nM | – | CC(C)=C1CC(CO)(COC(=O)c2ccc(C#Cc3ccc(C#Cc4ccc(OCCOCCOCCN(CC(=O)OC(C)(C)C)CC(=O)OC(C)(C)C)cc4)cc3)cc2)OC1=O (centres undefined) | – | –
10 | 15.8 nM | – | COC(=O)COc1ccc(C#Cc2ccc(C#Cc3ccc(C(=O)OCC4(CO)CC(=C(C)C)C(=O)O4)cc3)cc2)cc1 (centres undefined) | – | –
11 | 5.88 nM | 260 nM | COc1ccc(C#Cc2ccc(C#Cc3ccc(C(=O)OCC4(CO)CC(=C(C)C)C(=O)O4)cc3)cc2)cc1 (centres undefined) | 430 nM | –
